Screening results (PubChem BioAssay)
Rows were chosen to be rich in hits. Some 3.1% of all compounds tested hit in one or more screens of this group.
pPAFAH FP inh: inhibitors of human plasma PAF acetylhydrolase (pPAFAH) | Q13093 | recombinant pPAFAH, FP-rhodamine probe fluorescence polarization | inhibition, % at 3.39 µM | 330,000 compounds, 1.5% hits;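 active = inhibition above the mean inhibition across the screen plus 3 SD, cut at about 25% in these data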;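 note: inhibitors block binding of the rhodamine activity-based probe so polarization drops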
Target sequence (Q13093 whole entry, looked up): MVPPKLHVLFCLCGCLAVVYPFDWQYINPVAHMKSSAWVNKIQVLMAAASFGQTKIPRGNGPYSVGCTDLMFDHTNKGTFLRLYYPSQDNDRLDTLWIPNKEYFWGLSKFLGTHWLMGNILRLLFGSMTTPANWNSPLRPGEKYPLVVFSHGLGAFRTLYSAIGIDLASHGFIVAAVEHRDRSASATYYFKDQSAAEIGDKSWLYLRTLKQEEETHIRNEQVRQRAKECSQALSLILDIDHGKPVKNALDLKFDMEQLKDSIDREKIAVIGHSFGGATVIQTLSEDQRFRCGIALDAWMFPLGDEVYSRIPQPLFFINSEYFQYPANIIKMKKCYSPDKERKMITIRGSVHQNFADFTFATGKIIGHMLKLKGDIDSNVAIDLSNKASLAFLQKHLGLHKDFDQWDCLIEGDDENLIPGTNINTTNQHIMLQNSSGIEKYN
PAFAH1B3 inh: inhibitors of human PAFAH1B3 | AID 492972 | recombinant PAFAH1B3, FP-rhodamine probe, fluorescence polarization | Q15102 | 340,000 compounds, 0.28% hits | inhibition, % at 3.39 µM;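 active = inhibition above the screen-wide average of all tested compounds plus 3 SD, cut at about 25% in these data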
Target sequence (Q15102 whole entry, looked up): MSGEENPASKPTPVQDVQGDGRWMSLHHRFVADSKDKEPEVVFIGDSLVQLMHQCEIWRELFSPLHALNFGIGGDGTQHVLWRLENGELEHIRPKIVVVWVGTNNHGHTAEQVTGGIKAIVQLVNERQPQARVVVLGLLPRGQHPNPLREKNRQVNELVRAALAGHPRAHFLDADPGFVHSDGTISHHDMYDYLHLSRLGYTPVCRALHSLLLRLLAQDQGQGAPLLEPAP
PAFAH1B2 FP inh: inhibitors of human PAFAH1B2 | inhibition, % at 3.39 µM | 340,000 compounds, 1.2% hits | P68402 | recombinant PAFAH1B2, FP-rhodamine activity probe, fluorescence polarization;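 active = inhibition above the mean of all tested compounds plus 3 SD, cut at about 24% in these data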
PAFAH2 FP inh: PAFAH2 (human) inhibition. inhibition, % at 3.39 µM. 340,000 compounds, 0.99% hits. recombinant PAFAH2, FP-rhodamine activity probe, fluorescence polarization. AID 492956;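 active = inhibition above the mean over all tested compounds plus 3 SD, cut at about 30% in these data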;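 note: inhibitors block probe labeling of enzyme so polarization drops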
Apaf1 inhib: inhibitors of human Apaf-1 apoptosome; O14727; reconstituted apoptosome caspase-3 activity, DEVD-Rh110 fluorescence; inhibition, % at 20 µM; 330,000 compounds, 0.71% hits; active = inhibition of at least 40% at 20 µM
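System: reconstituted apoptosome with Apaf-1, cytochrome c, caspase-9, procaspase-3, dATP; Signal: Rh110 fluorescence intensity; Schedule: 30 min compound preincubation, 50 min activation, room temperature; Reagent: cytochrome c trigger plus (Z-DEVD)2-Rh110 caspase-3 substrate.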
Apaf-1 inh conf: Apaf-1 inhibition, single-dose confirmed; shares compounds with Apaf1 inhib; reconstituted apoptosome, caspase-3 DEVD-Rh110 fluorescence; inhibition, % at 20 µM; 1,800 compounds, 25% hits; AID 504614;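 active = mean inhibition of at least 40% at 20 µM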
Rh110 interf inh: interferes with Rh110 fluorescence, flagging false Apaf-1 inhibitors; activation (fluorescence interference), % at 20 µM; Rh110 fluorescence interference, quenched caspase reaction; 1,800 tested, under 10 active; shares compounds with Apaf1 inhib; AID 504615;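 active = signal rise of 40% or more at 20 µM, treated as a fluorescence artifact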
Apaf1 inh interf: shows fluorescence interference in the Apaf-1 inhibitor assay format; shares compounds with Apaf1 inhib; fluorescence interference counterscreen, Apaf-1 assay format; IC50, µM; 460 tested, under 10 active; AID 588538; call rule not given here
PAFAH2 confirm: confirmation of human PAFAH2 inhibitors. recombinant PAFAH2, FP-rhodamine activity probe, fluorescence polarization. AID 493030. 2,300 compounds, 65% hits. shares compounds with PAFAH2 FP inh. inhibition, % at 3.39 µM;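 active = mean inhibition over three repeats above a set limit taken from the earlier primary screen, cut at about 30% in these data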;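 note: inhibitor blocks binding of rhodamine activity probe so polarization falls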
PAFAH1B3 confirm: confirmation of human PAFAH1B3 inhibitors; shares compounds with PAFAH1B3 inh; recombinant PAFAH1B3, FP-Rh activity-based probe, fluorescence polarization; inhibition, % at 3.39 µM; 390 compounds, 30% hits; AID 493032;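 active = average inhibition over triplicate runs above the hit cutoff set in the earlier primary screen, cut at about 25% in these data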
Of the large screens only hits and unclear results are named; the others gave an inactive call (follow-up assays come after a bar, where shown).

O=C(COC(=O)c1ccccc1F)Nc1cccnc1Cl	PAFAH2 FP inh 35 | PAFAH2 confirm inactive
COc1cccc(-c2cn3nc4c(nc3n2)CCCC4)c1	Apaf1 inhib 53 | Apaf-1 inh conf inactive | Rh110 interf inh inactive
ON=C1C2CC=C(c3ccccc3)C1CCC2 (stereo not drawn)	none (no result: pPAFAH FP inh, Apaf1 inhib)
COCCN(Cc1ccccc1)C(=O)C1CCN(S(=O)(=O)c2ccc3c(c2)OCCO3)CC1	Apaf1 inhib 49.0 | Apaf-1 inh conf inactive | Rh110 interf inh inactive
COc1cccc(/C=C/C(=O)OCC(=O)NCCC2=CCCCC2)c1	PAFAH2 FP inh 46 | PAFAH2 confirm 31
Cc1noc(C)c1CSCC(=O)Nc1cccc(C(F)(F)F)c1	none
CC(C)(C)NC(=O)COC(=O)c1ccc(NC(=O)CC#N)cc1	PAFAH2 FP inh 67.0 | PAFAH2 confirm 52.9
c1ccc2c(CN3CCSCC3)cccc2c1	none
CCCc1ccc(C2C3=C(CC(C)(C)CC3=O)NC3=C2C(=O)c2ccccc23)cc1 (stereo not drawn)	none
O=C1N/C(=C\c2ccc(O)cc2)C(=O)c2ccccc21	PAFAH1B3 inh 33, Apaf1 inhib 97 | Apaf-1 inh conf 74 | Rh110 interf inh inactive | Apaf1 inh interf inactive | PAFAH1B3 confirm inactive
COc1ccc(N(C(=O)c2snc(C(N)=O)c2N)C(C(=O)NC2CCCC2)c2cc(OC)ccc2OC)cc1 (stereo not drawn)	none
OC(CON=C1c2ccccc2-c2ccccc21)CN1CCNCC1 (stereo not drawn)	none
Cc1cc(OCCN2CCN(S(=O)(=O)c3ccccc3F)CC2)ccc1C(C)C	none
O=C(COC(=O)CC1CC2CCC1C2)Nc1ccc(Cl)c(S(=O)(=O)N2CCOCC2)c1 (stereo not drawn)	PAFAH2 FP inh 69 | PAFAH2 confirm 59
O=c1[nH]c(Nc2ccc(F)cc2)cc2ccccc12	PAFAH1B3 inh 56, Apaf1 inhib 95 | Apaf-1 inh conf 91 | Rh110 interf inh inactive | Apaf1 inh interf inactive | PAFAH1B3 confirm inactive
O=C(N/N=C1\C/C(=N\NC(=O)c2ccncc2)c2ccccc21)c1ccncc1	PAFAH1B3 inh 28, Apaf1 inhib 93 | Apaf-1 inh conf 60 | Rh110 interf inh inactive | Apaf1 inh interf inactive | PAFAH1B3 confirm inactive
C=CCNc1nc(C(=O)OCC(=O)Nc2cccc(SC)c2)cs1	PAFAH2 FP inh 62 (no result: pPAFAH FP inh) | PAFAH2 confirm 51
FC(F)(F)C1=Nc2cccc3cccc(c23)N1	PAFAH1B3 inh 35, Apaf1 inhib 66 (no result: pPAFAH FP inh) | Apaf-1 inh conf 63 | Rh110 interf inh inactive | Apaf1 inh interf inactive | PAFAH1B3 confirm 40
O=C(O)Cc1sc(NC2CCCCC2)nc1-c1ccc(Cl)cc1	none
COc1ccccc1NCCC(=O)OCC(=O)Nc1cc([N+](=O)[O-])ccc1F	none
CCCCN(C(=O)c1ccc(C)o1)c1c(N)n(CC(C)C)c(=O)[nH]c1=O	none
NC(=O)c1ccc(NC(=O)COC(=O)C2CC3C=CC2C3)cc1 (stereo not drawn)	none
COc1cccc(CN(C)C(=O)c2ccc(C)c(S(=O)(=O)N3CCCCC3)c2)c1	Apaf1 inhib 40.1 | Apaf-1 inh conf inactive | Rh110 interf inh inactive
Cc1ccc(NC(=O)CN(C)S(=O)(=O)c2cccc3nsnc23)cc1	none
Cc1[nH]c2ccccc2c1C(C#N)(C#N)C1C(=O)c2ccccc2C1=O	PAFAH2 FP inh 31, Apaf1 inhib 73 | Apaf-1 inh conf 45 | Rh110 interf inh inactive | Apaf1 inh interf inactive | PAFAH2 confirm inactive
O=C(COc1ccccc1Cl)Nc1cc(NC(=O)COc2ccccc2Cl)cc(C(=O)O)c1	none (no result: pPAFAH FP inh)
O=C(O)c1ccc(NC2=C(n3nnc4ccccc43)C(=O)c3ccccc3C2=O)cc1	PAFAH1B3 inh 29, Apaf1 inhib 73 | Apaf-1 inh conf 76 | Rh110 interf inh inactive | Apaf1 inh interf inactive | PAFAH1B3 confirm 26
Nc1ccc(N(CCO)CCO)cc1	PAFAH1B3 inh 38, Apaf1 inhib 84 | Apaf-1 inh conf 46 | Rh110 interf inh inactive | Apaf1 inh interf inactive | PAFAH1B3 confirm inactive
CCc1ccc(/C=C2\SC(=S)N(CCCC(=O)Nc3ccccn3)C2=O)cc1	none
COc1ccc(Cl)cc1NC(=O)COC(=O)c1cc(C)oc1C	none
COc1ccc(CCNC2=C(Cl)C(=O)N(CCc3ccccc3)C2=O)cc1OC	none
CCc1ccc(S(=O)(=O)/N=C2\C=C(Nc3ccc(C(=O)O)cc3)C(=O)c3ccccc32)cc1	pPAFAH FP inh 33, PAFAH1B3 inh 58, PAFAH1B2 FP inh 32, PAFAH2 FP inh 50, Apaf1 inhib 96 | Apaf-1 inh conf 89 | Rh110 interf inh inactive | Apaf1 inh interf inactive
CCOC(=O)c1c(NC(=O)c2ccco2)n(C2CCCCC2)c2nc3ccccc3nc12	PAFAH1B3 inh 59, Apaf1 inhib 88 | Apaf-1 inh conf inactive | Rh110 interf inh inactive | PAFAH1B3 confirm inactive
CC(C)(C)C(=O)OC/C(N)=N/OC(=O)c1ccc(Cl)cc1	PAFAH2 FP inh 85 | PAFAH2 confirm 65
CCc1ccccc1NC(=O)CCNS(=O)(=O)c1cc(Br)cnc1N	Apaf1 inhib 49 | Apaf-1 inh conf inactive | Rh110 interf inh inactive
C=C1CCN([C@H](C(=O)OCc2ccc(C)cc2)C(C)C)S(=O)(=O)c2ccccc21	PAFAH2 FP inh 126.0 | PAFAH2 confirm inactive
COc1cccc(-c2cc(C(F)(F)F)n3nc(N)nc3n2)c1	none
CC(C)(C)OC(=O)C[C@H]1C/C=C\C[C@@H](CC(=O)NCCO)C(=O)N2CCC[C@H]2COC1=O	none
CCCc1cc(=O)oc2cc(OCC(=O)NCCCn3ccnc3)c(Cl)cc12	none
C/C(=N\OCC(=O)OCC(=O)NC(=O)c1ccc(OC(F)F)cc1)c1ccc2c(c1)OCO2	none
NC(=O)NC(=O)COC(=O)c1sc2ccccc2c1Cl	none
Cc1ccc(C(=O)OCC(=O)Nc2ncc(C(F)(F)F)cc2Cl)cc1NC(=O)c1ccco1	PAFAH2 FP inh 36.1 | PAFAH2 confirm inactive
Cc1ccccc1N1CCN(C2=NC(=O)/C(=C\c3cccs3)S2)CC1	PAFAH2 FP inh 41 | PAFAH2 confirm 31
C(=N\c1c(-c2ccccc2)nc2n1CCS2)/c1ccccc1	Apaf1 inhib 41.0 | Apaf-1 inh conf inactive | Rh110 interf inh inactive
COc1ccc(CCNC(=O)COC(=O)c2ccc(N3CCCC3=O)cc2)cc1	PAFAH2 FP inh 56 | PAFAH2 confirm 40
O=C(c1ccc(-c2cccc(C(F)(F)F)c2)o1)N1CCCC(C(F)(F)F)C1 (stereo not drawn)	PAFAH2 FP inh 33, Apaf1 inhib 43 | Apaf-1 inh conf inactive | Rh110 interf inh inactive | PAFAH2 confirm inactive
